# In ChEMBL document CHEMBL1671760, “Pharmacokinetics and pharmacogenomics of once-daily raltegravir and atazanavir in healthy volunteers” (Antimicrob Agents Chemother, 2010):
# Key:
# [1] = Ratio of drug level to raltegravir-glucoronide level in healthy human urine at 400 mg, po Bid coadministered with atazanavir 400 mg, po qd for 1 week by LC-MS/MS analysis; assay type: ADME, organism-based; conditions: in vivo, 168 h, in the assay text read “po qd” for “po Bid”
# Method in brief: (§1)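 Steady state was reached after 1 week of once-daily raltegravir 400 mg with atazanavir 400 mg in healthy adults. All urine was collected over 24 h after the witnessed dose and combined into 2-h pools. Raltegravir and raltegravir-glucuronide were assayed by LC-MS-MS, and amounts excreted were summed for 0–12 h and 12–24 h.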
# Homo sapiens [2] = assay: AUC (0 to tau) in human at 400 mg, po Bid coadministered with atazanavir 400 mg, po qd for 1 week by LC-MS/MS analysis; assay type: ADME, organism-based, Plasma; conditions: in vivo, 168 h, in the assay text read “po qd” for “po Bid”
# Method in brief: (§2)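 Arm B of a crossover in healthy adults (24–51 y), separated from the other arm by at least 3 days. Subjects took raltegravir 400 mg plus atazanavir 400 mg once daily for 1 week in a semifasted state. Plasma was sampled over 24 h after a witnessed dose. Raltegravir was quantified by LC-MS-MS after acetonitrile protein precipitation, and the glucuronide by negative-mode SRM (m/z 619.1→316.0) with a d3 internal standard. Noncompartmental analysis used the linear trapezoidal rule.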
# [3] = Drug level in healthy human urine assessed as raltegravir-glucoronide at 400 mg, po Bid for 1 week measured at 0-12 hrs post dose by LC-MS/MS analysis; assay type: ADME, organism-based; conditions: in vivo
# Method in brief: (§3)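 Healthy volunteers took raltegravir 400 mg twice daily for 1 week. After the witnessed dose, all urine was collected over 12 h and pooled into 2-h aliquots, then frozen at −70°C. Raltegravir and its glucuronide were measured by LC-MS-MS, and amounts were summed over 0–12 h. Values are geometric means of log10-transformed data.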
# [4] = AUC (0 to12 hrs) in healthy human at 400 mg, po qd coadministered with atazanavir 400 mg, po qd for 1 week by LC-MS/MS analysis; conditions: plasma
# [5] = Plasma concentration in healthy human at 400 mg, po qd coadministered with atazanavir 400 mg, po qd for 1 week measured 12 hrs post dose by LC-MS/MS analysis
# [6] = Apparent total plasma clearance in healthy human at 400 mg, po Bid for 1 week by LC-MS/MS analysis; assay type: ADME, organism-based
# Method in brief: (§4)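 Raltegravir 400 mg was given twice daily for 1 week, with 12-h plasma and urine profiles measured by LC-MS-MS. Apparent oral clearance was dose/AUC over the dosing interval. Renal clearance was the amount excreted in urine divided by plasma AUC over the same interval. Fe/F was Ae/(dose/F), with F unknown.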
# [7] = Renal clearance in healthy human at 400 mg, […] coadministered with atazanavir 400 mg, po qd for 1 week by LC-MS/MS analysis; assay type: ADME, organism-based; conditions: plasma, read-out: CL_renal
# Method in brief: (§5)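 Once-daily raltegravir 400 mg with atazanavir 400 mg was given for 1 week, with plasma and urine collected over 24 h and assayed by LC-MS-MS. Clearances were computed noncompartmentally: CL/F = dose/AUC(τ), renal CL = urinary amount/plasma AUC over the same interval, and Fe/F = Ae/(dose/F).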
# [8] = Ctau in healthy human plasma at 400 mg, po Bid for 1 week by LC-MS/MS analysis; assay type: ADME, organism-based; conditions: read-out: Ctau
# Method in brief: (§6)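 Healthy volunteers (24–51 y) took raltegravir 400 mg twice daily for 1 week in a crossover with at least 3 days between arms, dosing ≥1 h before or 2 h after food. After a witnessed dose, blood was drawn at 1, 2, 4, 8 and 12 h, with meals from 1 h. Plasma was analysed by LC-MS-MS after acetonitrile precipitation, using noncompartmental linear-trapezoidal AUC and log10-transformed geometric means.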
# [9] = Cmax in healthy human plasma at 400 mg, po Bid for 1 week by LC-MS/MS analysis; assay type: ADME, organism-based; parameters: dose 400 mg, route oral; method in brief: as §6
# Plasma [10] = assay: Renal clearance in healthy human assessed as raltegravir-glucoronide at […] coadministered with atazanavir 400 mg, po qd for 1 week by LC-MS/MS analysis; assay type: ADME, organism-based; conditions: in vivo, 168 h; method in brief: as §5
# [11] = Ctau in healthy human plasma at 400 mg, po qd coadministered with atazanavir 400 mg, po qd for 1 week by LC-MS/MS analysis
# [12] = Drug level in healthy human urine at 400 mg, po Bid coadministered with atazanavir 400 mg, po qd for 1 week measured at 0-12 hrs post dose by LC-MS/MS analysis; assay type: ADME, organism-based; conditions: in vivo, in the assay text read “po qd” for “po Bid”; method in brief: as §1
# [13] = Drug level in healthy human urine at 400 mg, po Bid for 1 week measured at 0-12 hrs post dose by LC-MS/MS analysis; assay type: ADME, organism-based; conditions: in vivo; method in brief: as §3
# [14] = Drug level in healthy human urine assessed as raltegravir-glucoronide at 400 mg, […] coadministered with atazanavir 400 mg, po qd for 1 week measured at 12 to 24 hrs post dose by LC-MS/MS analysis; assay type: ADME, organism-based; conditions: in vivo; method in brief: as §1
# [15] = Renal clearance in healthy human at 400 mg, po Bid for 1 week by LC-MS/MS analysis; assay type: ADME, organism-based; conditions: plasma, read-out: CL_renal; method in brief: as §4
# Plasma [16] = assay: Ctau in healthy human plasma assessed as raltegravir-glucoronide at 400 mg, […] coadministered with atazanavir 400 mg, po qd for 1 week by LC-MS/MS analysis; assay type: ADME, organism-based; conditions: in vivo, 168 h; method in brief: as §2
# [17] = Cmax in healthy human plasma at 400 mg, po qd coadministered with atazanavir 400 mg, po qd for 1 week by LC-MS/MS analysis
# Plasma [18] = assay: Cmax in healthy human plasma assessed as raltegravir-glucoronide at 400 mg, po Bid for 1 week by LC-MS/MS analysis; assay type: ADME, organism-based; parameters: dose 400 mg, route oral; conditions: in vivo, 168 h; method in brief: as §6
# Plasma [19] = assay: Plasma concentration in healthy human assessed as raltegravir-glucoronide at 400 mg, po […] coadministered with atazanavir 400 mg, po qd for 1 week measured 12 hrs post dose by LC-MS/MS analysis; assay type: ADME, organism-based; conditions: in vivo; method in brief: as §2
# [20] = Apparent clearance of oral drug in healthy human assessed as drug excreted unchanged at 400 mg, po Bid for 1 week by LC-MS/MS analysis; assay type: ADME, organism-based; conditions: in vivo, read-out: Fraction excreted unchanged; method in brief: as §4
# Plasma [21] = assay: Plasma concentration in healthy human assessed as raltegravir-glucoronide at 400 mg, po Bid for 1 week measured 12 hrs post dose by LC-MS/MS analysis; assay type: ADME, organism-based; conditions: in vivo; method in brief: as §6
# [22] = Apparent clearance of oral drug in healthy human assessed as drug excreted unchanged at 400 mg, po […] coadministered with atazanavir 400 mg, po qd for 1 week by LC-MS/MS analysis; assay type: ADME, organism-based; conditions: in vivo, read-out: Fraction excreted unchanged; method in brief: as §5
# [23] = AUC (0 to12 hrs) in healthy human at 400 mg, po Bid for 1 week by LC-MS/MS analysis; assay type: ADME, organism-based; parameters: dose 400 mg, time < 12 hr, route oral; conditions: plasma; method in brief: as §6
# [24] = Drug level in healthy human urine assessed as raltegravir-glucoronide at 400 mg, […] coadministered with atazanavir 400 mg, po qd for 1 week measured at 0-12 hrs post dose by LC-MS/MS analysis; assay type: ADME, organism-based; conditions: in vivo; method in brief: as §1
# [25] = Plasma concentration in healthy human at 400 mg, po Bid for 1 week measured 12 hrs post dose by LC-MS/MS analysis; assay type: ADME, organism-based; method in brief: as §6
# Homo sapiens [26] = assay: AUC (0 to12 hrs) in healthy human assessed as raltegravir-glucoronide at 400 mg, po Bid for 1 week by LC-MS/MS analysis; assay type: ADME, organism-based, Plasma; parameters: dose 400 mg, time < 12 hr, route oral; conditions: in vivo, 12 h; method in brief: as §6
# [27] = Apparent total plasma clearance in healthy human at 400 mg, po Bid coadministered with atazanavir 400 mg, po qd for 1 week by LC-MS/MS analysis; assay type: ADME, organism-based; conditions: in the assay text read “po qd” for “po Bid”; method in brief: as §5
# [28] = Drug level in healthy human urine at 400 mg, po Bid coadministered with atazanavir 400 mg, po qd for 1 week measured at 12 to 24 hrs post dose by LC-MS/MS analysis; assay type: ADME, organism-based; conditions: in vivo, in the assay text read “po qd” for “po Bid”; method in brief: as §1
# [29] = Ratio of drug level to raltegravir-glucoronide level in healthy human urine at 400 mg, po Bid for 1 week by LC-MS/MS analysis; assay type: ADME, organism-based; conditions: in vivo, 168 h; method in brief: as §3
# Homo sapiens [30] = assay: AUC (12 to 24 hrs) in healthy human assessed as raltegravir-glucoronide at 400 mg, po […] coadministered with atazanavir 400 mg, po qd for 1 week by LC-MS/MS analysis; assay type: ADME, organism-based, Plasma; parameters: time 12-24 hr, dose 400 mg, route oral; conditions: in vivo; method in brief: as §2
# [31] = AUC (0 to tau) in healthy human at 400 mg, po Bid for 1 week by LC-MS/MS analysis; assay type: ADME, organism-based; conditions: plasma; method in brief: as §6
# [32] = AUC (12 to24 hrs) in healthy human at 400 mg, po qd coadministered with atazanavir 400 mg, po qd for 1 week by LC-MS/MS analysis; conditions: plasma
# Plasma [33] = assay: Renal clearance in healthy human assessed as raltegravir-glucoronide at 400 mg, po Bid for 1 week by LC-MS/MS analysis; assay type: ADME, organism-based; conditions: in vivo, 168 h; method in brief: as §4
# Plasma [34] = assay: Ctau in healthy human plasma assessed as raltegravir-glucoronide at 400 mg, po Bid for 1 week by LC-MS/MS analysis; assay type: ADME, organism-based; conditions: in vivo, 168 h; method in brief: as §6
# Plasma [35] = assay: Cmax in healthy human plasma assessed as raltegravir-glucoronide at 400 mg, […] coadministered with atazanavir 400 mg, po qd for 1 week by LC-MS/MS analysis; assay type: ADME, organism-based; parameters: dose 400 mg, route oral; conditions: in vivo, 168 h; method in brief: as §2
smiles,measurement,setting,value
Cc1nnc(C(=O)NC(C)(C)c2nc(C(=O)NCc3ccc(F)cc3)c(O)c(=O)n2C)o1 [RALTEGRAVIR],Ratio,[1],7.81
same,AUC,Homo sapiens [2],6080 ng·h/mL
same,Drug uptake,[3],82.5 mg
same,AUC at 12 h,[4],4660 ng·h/mL
same,concentration at 12 h,[5],69 ng/mL
same,CL/F,[6],1890 mL/min
same,CL renal at 168 h,[7],39 mL/min
same,concentration at 168 h,[8],46 ng/mL
same,Cmax,[9],1020 ng/mL
same,CL_renal,Plasma [10],692 mL/min
same,concentration at 168 h,[11],18 ng/mL
same,Drug uptake,[12],10.81 mg
same,Drug uptake,[13],11.66 mg
same,Drug uptake,[14],7.03 mg
same,CL renal at 168 h,[15],55 mL/min
same,Ctau,Plasma [16],8 ng/mL
same,Cmax,[17],1400 ng/mL
same,Cmax,Plasma [18],799 ng/mL
same,Cp,Plasma [19],41 ng/mL
same,dose excreted at 168 h,[20],2.9%
same,Cp,Plasma [21],45 ng/mL
same,dose excreted at 168 h,[22],3.5%
same,AUC at 12 h,[23],3530 ng·h/mL
same,Drug uptake,[24],84.51 mg
same,concentration at 12 h,[25],46 ng/mL
same,AUC,Homo sapiens [26],3267 ng·h/mL
same,CL/F,[27],1100 mL/min
same,Drug uptake,[28],0.41 mg
same,Ratio,[29],7.08
same,AUC,Homo sapiens [30],342 ng·h/mL
same,AUC tau at 168 h,[31],3530 ng·h/mL
same,AUC,[32],875 ng·h/mL
same,CL_renal,Plasma [33],421 mL/min
same,Ctau,Plasma [34],45 ng/mL
same,Cmax,Plasma [35],458 ng/mL
